{"data": "Experimental data of several laboratories", "cell line": "THP-1", "note": "Protocols differ between the studies behind these lines."}
{"Structure (SMILES)": "CC[C@@H](C)[C@H](N)C(=O)N1Cc2ccccc2C1", "test": "cell growth or viability, ATP luminescence", "conditions": "48 h", "IC50": "2.5 µM"}
{"Structure (SMILES)": "COc1ccc(-c2nc(C(=O)Nc3nnc(-c4cc5ccccc5n4C)s3)cc3c2[nH]c2ccccc23)cc1", "test": "cell growth or viability, MTT", "conditions": "72 h", "IC50": "14.5 µM"}
{"Structure (SMILES)": "CC(C)(C)c1ccc(S(=O)(=O)/C=C/C#N)cc1", "test": "TNF-α release, inhibitor", "conditions": "17 h, LPS-stimulated", "IC50": "0.74 µM"}
{"Structure (SMILES)": "CCn1c(-c2nnc(NC(=O)c3cc4c([nH]c5ccccc54)c(-c4ccc(C)cc4)n3)s2)cc2ccccc21", "test": "cell growth or viability, MTT", "conditions": "72 h", "IC50": "38.9 µM"}
{"Structure (SMILES)": "O=C(O)c1ccc(CN2CCC(CN[C@@H]3C[C@H]3c3ccccc3)CC2)cc1", "test": "cell growth or viability, MTS", "conditions": "6 days", "IC50": "> 50 µM"}
{"Structure (SMILES)": "CNCC(O)c1ccc(O)c(O)c1 (racemic)", "test": "TNF-α release, inhibitor", "conditions": "17 h, LPS-stimulated", "IC50": "0.15 µM"}
{"Structure (SMILES)": "N[C@@H](CC(=O)N1CCN(C(c2ccc(F)cc2)c2ccc(F)cc2)CC1)C(=O)N1Cc2ccccc2C1", "test": "cell growth or viability, ATP luminescence", "conditions": "48 h", "IC50": "2.74 µM"}
{"Structure (SMILES)": "COc1cc(/C=C/C(=O)CC(=O)/C=C/c2ccc(O)c(OC)c2)ccc1O", "test": "cell growth or viability, MTT", "conditions": "48 h", "IC50": "24 mg/L"}
{"Structure (SMILES)": "NCCc1c[nH]cn1", "test": "TNF-α release, inhibitor", "conditions": "17 h, LPS-stimulated", "IC50": "1.89 µM"}
{"Structure (SMILES)": "O=[N+]([O-])c1c[nH]nc1-c1nc(-c2ccc3oc4ccccc4c3c2)no1", "test": "cell growth or viability, LDH", "conditions": "24 h", "IC50": "9.8 mg/L"}
{"Structure (SMILES)": "Cn1c(-c2nnc(NC(=O)c3cc4c([nH]c5ccccc54)c(-c4ccccc4)n3)s2)cc2ccccc21", "test": "cell growth or viability, MTT", "conditions": "72 h", "IC50": "14.2 µM"}
{"Structure (SMILES)": "C=C1C(=O)O[C@H]2[C@H]1CC/C(C)=C/CC[C@@]1(C)O[C@@H]21", "test": "TNF-α release, inhibitor", "conditions": "17 h, LPS-stimulated", "IC50": "1.3 µM"}
{"Structure (SMILES)": "COc1cccc2c1C(=O)c1c(O)c3c(c(O)c1C2=O)C[C@@](O)(C(=O)CO)C[C@@H]3O[C@H]1C[C@H](N)[C@H](O)[C@H](C)O1", "test": "cell growth or viability, MTT", "conditions": "48 h", "IC50": "2.7 mg/L"}
{"Structure (SMILES)": "CC(C)(C)NCC(O)c1cc(O)cc(O)c1 (centres unmarked)", "test": "TNF-α release, inhibitor", "conditions": "17 h, LPS-stimulated", "IC50": "2.18 µM"}
{"Structure (SMILES)": "CCn1c(-c2nnc(NC(=O)c3cc4c([nH]c5ccccc54)c(-c4ccc(OC)cc4)n3)s2)cc2ccccc21", "test": "cell growth or viability, MTT", "conditions": "72 h", "IC50": "48.6 µM"}
{"Structure (SMILES)": "CC(CCc1ccc(O)cc1)NCCc1ccc(O)c(O)c1 (centres unmarked)", "test": "TNF-α release, inhibitor", "conditions": "17 h, LPS-stimulated", "IC50": "0.51 µM"}
{"Structure (SMILES)": "COc1ccc(-c2nc(C(=O)Nc3nnc(-c4cc5ccccc5[nH]4)s3)cc3c2[nH]c2ccccc23)cc1", "test": "cell growth or viability, MTT", "conditions": "72 h", "IC50": "3.18 µM"}
{"Structure (SMILES)": "Nc1nc(Nc2ccc3c(c2)CC[C@@H](N2CCCC2)CC3)nn1-c1cc2c(nn1)-c1ccccc1CCC2", "test": "cell growth or viability, trypan blue", "conditions": "72 h", "IC50": "2.54 µM"}
{"Structure (SMILES)": "CCn1c(-c2nnc(NC(=O)c3cc4c([nH]c5ccccc54)c(-c4cc(OC)c(OC)c(OC)c4)n3)s2)cc2ccccc21", "test": "cell growth or viability, MTT", "conditions": "72 h", "IC50": "40.2 µM"}
{"Structure (SMILES)": "Cl.NCc1ccc(-c2nc(-c3ccc(Oc4ccc(C(F)(F)F)cc4)cc3)no2)cc1", "test": "cell growth or viability, LDH", "conditions": "24 h", "IC50": "4.4 mg/L"}
